Assay outcomes as filed in PubChem BioAssay.
Hits are enriched below; roughly 2.1% of the tested compounds scored in any of these assays.
PKA-R1A activ: activators of PKA-R1A holoenzyme, primary screen, biochemical, fluorescence polarization, Cy5-IP20, bovine R1A, mouse PKAc; cAMP-dependent protein kinase type I-alpha regulatory subunit (Bos taurus) + …; PKA-R1A dissociation; scaled: DMSO 0%, 113 µM cGMP 100%; activation, % at 11.4 µM; 340,000 compounds, 0.083% hits;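 active means percent activation above the mean of all tested compounds plus 3 SD, cut at about 19% in these data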;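 further: higher means more PKAc released from R1A so a rise in polarization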
MsrA inhibitor: bovine MsrA enzyme inhibitors, primary screen, biochemical, absorbance, HTS. purified bovine MsrA, absorbance read-out. inhibition, % at 15.5 µM. 360,000 compounds, 0.75% hits. AID 651718, 2012; in the data active means inhibition above about 4.5%
IMP-1 inh-1: IMP-1 metallo-beta-lactamase inhibitors, primary screen, biochemical, epi-absorbance readout, Pseudomonas aeruginosa enzyme | purified IMP-1, nitrocefin hydrolysis, epi-absorbance fluorescence | AID 1556, 2009 | inhibition, % at 5.6 µM | metallo-beta-lactamase IMP-1 (Pseudomonas aeruginosa) | 290,000 compounds, 0.45% hits;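 active means inhibition above the mean plus 3 SD of all compounds in the same screening run, cut at about 4.5% in these data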
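System: purified IMP-1 / Input: IMP-1 dispensed at 0.2 nM / Medium: 50 mM HEPES pH 7.1, 50 µM ZnSO4, 0.05% Brij 35 / Timing: 15 min enzyme–compound preincubation, then 25 min nitrocefin reaction, 25 °C / Technique: plate fluorescence quenching by hydrolysis product, ex 480/em 530 nm / Repeats: singlicate testing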
PKA-R2B activ: activators of PKA-R2B holoenzyme, primary screen, biochemical, fluorescence polarization, Cy5-IP20, human; activation, % at 11.4 µM; PKA-R2B holoenzyme dissociation; R2B truncated from residue 108, S112A mutant; 0% DMSO only, 100% 113 µM cGMP; 340,000 compounds, 0.079% hits;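 active means activation above a cutoff set at the mean over all compounds plus 3 SD, cut at about 18% in these data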;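 further: higher means more holoenzyme dissociation and a rise in polarization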
Target sequence (P31323 whole entry, looked up, other chains not shown, the tested form may be a part): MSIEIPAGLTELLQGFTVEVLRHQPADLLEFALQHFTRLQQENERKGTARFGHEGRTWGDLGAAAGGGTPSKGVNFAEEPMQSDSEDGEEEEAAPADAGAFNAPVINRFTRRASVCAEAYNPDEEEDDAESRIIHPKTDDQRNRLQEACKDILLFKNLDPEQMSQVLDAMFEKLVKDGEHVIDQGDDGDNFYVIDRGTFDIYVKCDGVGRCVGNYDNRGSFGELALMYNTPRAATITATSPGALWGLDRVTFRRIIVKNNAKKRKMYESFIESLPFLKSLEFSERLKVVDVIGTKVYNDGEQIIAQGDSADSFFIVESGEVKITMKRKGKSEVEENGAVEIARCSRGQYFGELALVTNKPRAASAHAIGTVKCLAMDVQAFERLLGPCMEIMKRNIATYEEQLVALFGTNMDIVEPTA
VIM-2 inh: VIM-2 metallo-beta-lactamase inhibitors, primary screen, biochemical, epi-absorbance readout, Pseudomonas aeruginosa enzyme; purified VIM-2, nitrocefin hydrolysis, epi-absorbance fluorescence; inhibition, % at 5.6 µM; 290,000 compounds, 0.89% hits; AID 1527, 2009;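 active means inhibition above the mean of all tested compounds plus 3 SD, cutoff set per screening run, cut at about 7.5% in these data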;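 further: red hydrolysis product quenches plate fluorescence so inhibitors raise well fluorescence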
bovine MsrA act: bovine MsrA enzyme activators, primary screen, biochemical, absorbance, HTS; 360,000 compounds, 0.3% hits; purified bovine MsrA, absorbance read-out; Methionine sulfoxide reductase A (Bos taurus); activation, % at 10.6 µM; in the data active means activation above about 7.5%
IMP-1 inh-2: IMP-1 metallo-beta-lactamase inhibitors, confirmation, selectivity assay for selective VIM-2 inhibitor project, biochemical, epi-absorbance readout, triplicate | purified IMP-1, nitrocefin hydrolysis, epi-absorbance fluorescence | 1,300 tested, under 10 active | shares compounds with VIM-2 inh | inhibition, % at 5.6 µM | AID 1856, 2009; call rule not given here
VIM-2 FRET inh: VIM-2 inhibitors in FRET format, confirmation, artefact control for selective VIM-2 inhibitor project, biochemical, epi-absorbance artifact exclusion | shares compounds with VIM-2 inh | inhibition, % at 5.6 µM | purified VIM-2, CCF2 FRET substrate hydrolysis | AID 1857, 2009 | 1,300 compounds, 23% hits;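 active means inhibition above the mean of all tested compounds plus 3 SD, cut at about 19% in these data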
TEM-1 counter: TEM-1 serine beta-lactamase inhibitors, counter-screen for VIM-2 inhibitor project, biochemical, epi-absorbance, HTS; shares compounds with VIM-2 inh; Purified TEM-1, nitrocefin hydrolysis, epi-absorbance fluorescence; inhibition, % at 5.6 µM; 1,300 compounds, 3% hits;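 active means inhibition above that campaign's mean inhibition plus 3 SD, cut at about 0.46% in these data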
Target sequence (P62593 whole entry, looked up): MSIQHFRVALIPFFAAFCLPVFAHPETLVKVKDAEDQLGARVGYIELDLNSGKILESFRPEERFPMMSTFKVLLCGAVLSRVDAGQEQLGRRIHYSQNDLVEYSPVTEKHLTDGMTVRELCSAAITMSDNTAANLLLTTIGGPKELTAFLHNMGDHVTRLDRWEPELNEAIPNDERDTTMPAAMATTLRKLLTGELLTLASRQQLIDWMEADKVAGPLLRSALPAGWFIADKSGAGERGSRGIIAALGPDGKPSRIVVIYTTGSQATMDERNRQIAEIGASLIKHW
VIM-2 inh conf: VIM-2 metallo-beta-lactamase inhibitors, confirmation, biochemical, epi-absorbance, hits shared with IMP-1 screen; purified VIM-2, nitrocefin hydrolysis; inhibition, % at 5.6 µM; shares compounds with VIM-2 inh; 1,300 compounds, 96% hits;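 active means inhibition of the VIM-2 beta-lactamase enzyme above about 11% from the earlier first-round screen, limit read from the data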
Each line names hits and unclear results; the compound was inactive in the other large screens (follow-up assays come after a bar, where shown).

COc1cccc(CNC(=O)c2cc3oc4ccccc4c3n2C)c1OC	none
Cc1sc2c(=O)n3c(nc2c1C(=O)NCCCN1CCOCC1)CCCCC3	VIM-2 inh 18 | IMP-1 inh-2 inactive | VIM-2 FRET inh inactive | TEM-1 counter inactive | VIM-2 inh conf 36
COc1cccc(NC(=O)c2cncs2)c1	none
CC(C)C(=O)Nc1cc(C(F)(F)F)ccc1N1CCOCC1	none
CN(C)Cc1c(C(C)(C)O)[nH]c2cc(C(F)(F)F)ccc12	none (no result: PKA-R1A activ, IMP-1 inh-1, PKA-R2B activ, VIM-2 inh, bovine MsrA act)
O=C(O)c1cc(S(=O)(=O)N2CCCCC2)ccc1N1CCOCC1	none (no result: IMP-1 inh-1, VIM-2 inh)
CC(=O)Nc1cccc(Oc2nc(C(F)(F)F)nc3ccccc23)c1	VIM-2 inh 14 | IMP-1 inh-2 inactive | VIM-2 FRET inh inactive | TEM-1 counter inactive | VIM-2 inh conf 26
CN1CCN(Cc2cc(COCc3ccccc3)c3cccnc3c2O)CC1	VIM-2 inh 12 | IMP-1 inh-2 inactive | VIM-2 FRET inh 33 | TEM-1 counter inactive | VIM-2 inh conf 33
CC(C)(C)NC(=O)CC1C[C@H](C(=O)N2CCCCC2)[C@@]2(CCc3ccccc3)c3[nH]c4ccccc4c3CCN2C1=O (stereo partly specified)	none (no result: IMP-1 inh-1, VIM-2 inh)
COc1ccc(NC(=O)COc2cccc3c2CCN(Cc2cccnc2)C3=O)c(OC)c1	VIM-2 inh 14 | IMP-1 inh-2 inactive | VIM-2 FRET inh inactive | TEM-1 counter inactive | VIM-2 inh conf 23
CN1CCN(C(=O)CNc2ccc(C(F)(F)F)cc2[N+](=O)[O-])CC1	VIM-2 inh 24 | IMP-1 inh-2 inactive | VIM-2 FRET inh inactive | TEM-1 counter inactive | VIM-2 inh conf 38
CC(C)C1=CC2C3C(C(C(C)C)=CC(=O)[C@@]3(C)O)C1C(=O)C2(C)O (stereo partly specified)	none (no result: PKA-R1A activ, IMP-1 inh-1, PKA-R2B activ, VIM-2 inh, bovine MsrA act)
O=S1(=O)CC(N2CCC(c3ccccc3)CC2)CN1Cc1cn(Cc2ccc(C(F)(F)F)cc2)nn1 (stereo unspecified)	none (no result: PKA-R1A activ, IMP-1 inh-1, PKA-R2B activ, VIM-2 inh, bovine MsrA act)
COc1ccc(C(=O)Nc2ccccc2C(=O)Nc2ccccc2C(=O)O)cc1	none
COCCNC(=O)c1cc2c(=O)n(C)c3ccccc3c2n1C	VIM-2 inh 14 | IMP-1 inh-2 inactive | VIM-2 FRET inh inactive | TEM-1 counter inactive | VIM-2 inh conf 22
COc1cc(Oc2nc(C(F)(F)F)nc3ccccc23)ccc1C=O	VIM-2 inh 14 | IMP-1 inh-2 inactive | VIM-2 FRET inh inactive | TEM-1 counter inactive | VIM-2 inh conf 24
CCOc1cc(N2CCOCC2)c(OCC)cc1NC(=O)Cn1nc(C)c([N+](=O)[O-])c1C	none (no result: IMP-1 inh-1, VIM-2 inh)
CCN(CC)c1ccc(/C=N/NC(=O)c2ccc3nc[nH]c3c2)cc1	none
O=[N+]([O-])c1ccccc1/C=C/C=N/n1c(-c2ccccc2F)n[nH]c1=S	VIM-2 inh 13 | IMP-1 inh-2 inactive | VIM-2 FRET inh 34 | TEM-1 counter inactive | VIM-2 inh conf 21
Cc1c(OCC(=O)NCc2cccnc2)ccc2c3c(c(=O)oc12)CCCC3	VIM-2 inh 17 | IMP-1 inh-2 inactive | VIM-2 FRET inh inactive | TEM-1 counter inactive | VIM-2 inh conf 26
Cc1ccc2nc(C)c(C(=O)N/N=C/c3cccs3)n2c1	none
CN(C)CCNC(=O)c1cc2c(=O)n(C)c3ccccc3c2n1C	VIM-2 inh 17 | IMP-1 inh-2 inactive | VIM-2 FRET inh inactive | TEM-1 counter inactive | VIM-2 inh conf 28
C(=N\Nc1ncnc2sc3c(c12)CCC3)/c1ccncc1	VIM-2 inh 34 | IMP-1 inh-2 inactive | VIM-2 FRET inh inactive | TEM-1 counter inactive | VIM-2 inh conf 53
CCNC(=S)N1CCc2ccccc2C1	none (no result: PKA-R1A activ, PKA-R2B activ)
COc1cccc(CNC(=O)[C@H]2CCCN2C(=O)[C@H]2CCCN2C(=O)c2ccc(Cl)cc2)c1	none (no result: PKA-R1A activ, IMP-1 inh-1, PKA-R2B activ, VIM-2 inh, bovine MsrA act)
CC1CCN(Cc2cc(=O)oc3cc4c(cc23)CCCC4)CC1	none
COc1ccc(S(=O)(=O)N2CCC[C@H]2C(=O)N2CCC[C@H]2C(=O)NCc2ccccn2)cc1C	none (no result: PKA-R1A activ, IMP-1 inh-1, PKA-R2B activ, VIM-2 inh)
CCCCN(CC)CCNC(=O)c1cc2c(=O)n(C)c3ccccc3c2n1C	VIM-2 inh 21 | IMP-1 inh-2 inactive | VIM-2 FRET inh inactive | TEM-1 counter inactive | VIM-2 inh conf 30
Cc1c(OC(C)C(=O)NCc2cccnc2)ccc2c3c(c(=O)oc12)CCCC3 (stereo unspecified)	VIM-2 inh 14 | IMP-1 inh-2 inactive | VIM-2 FRET inh inactive | TEM-1 counter inactive | VIM-2 inh conf 24
CCOC(=O)C1=C[C@@H](C2CCCC2)N(S(=O)(=O)c2ccc([N+](=O)[O-])cc2)[C@H]1c1ccccc1	none (no result: PKA-R1A activ, IMP-1 inh-1, PKA-R2B activ, VIM-2 inh)
Cc1nc2ccc(NC(=O)N3CCSCC3)cc2nc1C	VIM-2 inh 16 | IMP-1 inh-2 inactive | VIM-2 FRET inh inactive | TEM-1 counter inactive | VIM-2 inh conf inactive
Cc1sc2c(=O)n3c(nc2c1C(=O)NC1CCCCC1)CCCCC3	none
CCCCC(=O)N1CCN(c2nc3ccc(OCC)cc3s2)CC1	none
Cn1c(=O)c2c(nc(N3CCCCC3)n2CCNC2=NCCC2)n(C)c1=O	VIM-2 inh 20 | IMP-1 inh-2 inactive | VIM-2 FRET inh inactive | TEM-1 counter inactive | VIM-2 inh conf 36
CCc1cc(C(=O)OCC(=O)NCCc2ccccc2)sc1C	none (no result: IMP-1 inh-1, VIM-2 inh)
Cc1c(OCC(=O)N(C)c2ccccc2)ccc2c3c(c(=O)oc12)CCC3	VIM-2 inh 20 | IMP-1 inh-2 inactive | VIM-2 FRET inh inactive | TEM-1 counter inactive | VIM-2 inh conf 29
Cc1c(OCC(=O)NCc2ccncc2)ccc2c3c(c(=O)oc12)CCCC3	VIM-2 inh 49 | IMP-1 inh-2 inactive | VIM-2 FRET inh inactive | TEM-1 counter inactive | VIM-2 inh conf 63
O=c1c2ccc([N+](=O)[O-])cc2ncn1CCOc1ccc(Cl)cc1	none
Cc1cccc(C(=O)c2ccccc2C(=O)O)c1O	VIM-2 inh 22 | IMP-1 inh-2 inactive | VIM-2 FRET inh 30 | TEM-1 counter inactive | VIM-2 inh conf 17
